Screening results (PubChem BioAssay)
M1 agonist – M1 muscarinic receptor agonists, primary screen, CHO-M1 cells, Fluo-4 calcium, agonist mode. hit rate 3% among 64,000. Fluo-4 calcium fluorescence; hits give high values. Muscarinic acetylcholine receptor M1. AID 626, 2007. B-score at 10 µM;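 active means fluorescence rise, raw or as B-score row- and column-corrected plate score, outside the 99.7% band of its plate's samples, either direction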
DAT uptake mod – changed hDAT dopamine uptake under cocaine IC80, either direction, primary screen, cocaine antagonist project, cell-based, LLC-PK1 hDAT, [14C]-dopamine uptake, MLSMR. Sodium-dependent dopamine transporter (Homo sapiens), Q01959. B-score at 10 µM. hit rate 1.3% among 110,000. LLC-PK1 hDAT cells, [14C]-dopamine uptake with cocaine IC80; actives deviate in either direction;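 active means Z score or B-score, a plate-position-corrected score, falls beyond the plate's 99.7% confidence bounds, in either direction; inactive means both scores lie inside the 99.7% bounds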;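 further: scored against the spread of the other compound wells on the same plate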
D1 mod – D1 CRE-luciferase signal change, two-sided – cell-based, HEK293 D1, dopamine EC30, D1 allosteric modulator project, primary screen. dopamine EC30 potentiation; actives deviate in either direction. B-score at 10 µM. hit rate 5.9% among 58,000;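 active means luminescence count or its row- and column-corrected plate score outside the 99.7% band of the plate's sample wells, on either side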
Jurkat viability – cytotoxicity toward Jurkat T cells, primary screen, cytotoxicity control, cell-based, Jurkat E6.1, 60K MLSMR library; Jurkat E6.1 viability, ATP luminescence, 48 h; inhibition, % at 4 µM; hit rate 1.2% among 56,000; AID 463, 2006;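 active means inhibition above the mean inhibition of all tested compounds plus 3 SD, cut at about 28% in these data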
HEK293 NFkB inh – inhibitors of PMA/ionomycin-induced NF-kB reporter, primary screen, antigen receptor NF-kB inhibitor project, cell-based, HEK-293 luciferase reporter, luminescence; HEK-293 NF-kB luciferase reporter; inhibition, % at 3 µM; hit rate 0.21% among 62,000;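 active means inhibition above the mean of all tested compounds plus 3 SD, cut at about 40% in these data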;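 further: 0% = stimulated DMSO wells and 100% = 10 µM reference inhibitor 5653914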
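System: NF-kB luciferase reporter HEK-293 cells | Replication: Single test | Control set: DMSO vs reference inhibitor | Evaluation: % inhibition | Schedule: 1 h pretreatment, 16 h stimulation, 37 °C | Probe or stimulus: PMA with ionomycin | Compound dosing: One dose, 3 µM | Detection: Luciferase luminescence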
M1 antag – antagonists of rat M1 muscarinic receptor; Muscarinic acetylcholine receptor M1 (Rattus norvegicus), P08482; CHO-M1 cells, Fluo-4 calcium, ACh EC80 antagonist mode; hits give low values; B-score at 10 µM; hit rate 3.4% among 64,000; AID 628, 2007;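 active means calcium fluorescence response, raw or row-and-column corrected B-score, differing from the plate sample mean either way at a set confidence level, mostly lower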
Target sequence (P08482 whole entry, looked up): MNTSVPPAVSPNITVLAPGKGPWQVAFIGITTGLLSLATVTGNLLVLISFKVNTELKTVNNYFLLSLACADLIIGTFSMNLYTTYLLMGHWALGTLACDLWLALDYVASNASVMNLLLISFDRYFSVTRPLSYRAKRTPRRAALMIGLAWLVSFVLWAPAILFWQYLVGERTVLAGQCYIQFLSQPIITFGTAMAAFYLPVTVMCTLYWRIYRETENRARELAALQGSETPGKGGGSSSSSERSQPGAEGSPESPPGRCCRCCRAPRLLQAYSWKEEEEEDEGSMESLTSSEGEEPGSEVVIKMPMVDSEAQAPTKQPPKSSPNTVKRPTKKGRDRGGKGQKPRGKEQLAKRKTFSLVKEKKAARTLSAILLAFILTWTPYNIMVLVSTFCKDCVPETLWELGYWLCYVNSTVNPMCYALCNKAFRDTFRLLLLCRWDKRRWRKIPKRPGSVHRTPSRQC
M1 ag confirm – rat M1 muscarinic receptor agonists, confirmation, CHO-M1 cells, Fluo-4 calcium, duplicate retest. fluorescence change (max-min) at 10 µM. AID 1488, 2009. shares compounds with M1 agonist. hit rate 19% among 1,700. Fluo-4 calcium fluorescence, agonist mode; actives lie on both sides;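 active means fluorescence change differs from the solvent-only DMSO control mean at a set confidence level in both duplicate runs; inconclusive means differs from solvent-only control mean in just one of two runs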;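 further: an EC20 dose of acetylcholine follows compound addition during the same imaging run; raw fluorescence intensity difference in instrument units with no normalization to controls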
M4 ag counter – agonist activity at rat M4 receptor, confirmation, counter-screen for M1 allosteric modulator project, cell-based, agonist mode. AID 1741, 2009. shares compounds with M1 agonist. fluorescence change (max-min) at 10 µM. hit rate 9% among 1,700. CHO M4/Gqi5 cells, Fluo-4 calcium fluorescence; actives lie on both sides;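 active means fluorescence change differing from the plate's solvent-only control wells at 99.7% confidence in both duplicates, whether higher or lower; inconclusive means differs from solvent controls in only one of two duplicates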
Starred values were filed as active, the others as inactive; ? = inconclusive; . = no result given. Sampled rows, rich in hits. Any-hit rate of the full collection: about 7.6%.

SMILES | M1 agonist | DAT uptake mod | D1 mod | Jurkat viability | HEK293 NFkB inh | M1 antag | M1 ag confirm | M4 ag counter
CCC(C)N1C(=O)NC(=O)C2(Cc3c(ccc4ccccc34)N(C)C2)C1=O (centres undefined) | 13.3* | -1.15 | -1.73 | 1.8 | 10.6 | -2.09 | ? | ?
O=C(c1cc2c(s1)-c1ccccc1OC2)N1CCC2(CC1)OCCO2 | -0.246 | . | -1.56 | 38.0* | -36.7 | -1.57 | . | .
CCOc1ccc(-n2c(O)c(C=NCCN3CCNCC3)c(=O)[nH]c2=O)cc1 | 0.554 | -0.425 | -0.224 | . | . | -0.0321 | . | .
CCN(CC)c1ccc(N=Cc2c(O)n(-c3ccccc3C)c(=O)[nH]c2=O)cc1 | 22* | 1.47 | . | . | . | -0.554 | 46.1 | 16.9
COc1ccc(C(=O)C2(C)N(O)C(C)C(c3cccs3)=[N+]2[O-])cc1 (centres undefined) | . | 0.374 | . | . | . | . | . | .
Cc1ccccc1-n1c(O)c(C=Nc2ccc3c(c2)OCO3)c(=O)[nH]c1=O | 7.54* | 0.904 | -0.076 | 5.3 | 19.6 | 0.0195 | . | .
O=C1NC(=O)C2(Cc3c(nc4ccccn4c3=O)N3CCCCCC32)C(=O)N1Cc1ccccc1 (centres undefined) | 11.6* | 2.47* | -0.311 | -1.1 | 12.3 | 0.26 | -10.8 | -22.2
O=c1c2cc([N+](=O)[O-])ccc2nc(CN2CCOCC2)n1-c1ccccc1F | . | 0.622 | . | . | . | . | . | .
COc1ccc2nc(NC(=O)CCc3nc(C4=CCN(C)CC4)no3)sc2c1 | 5.09* | 1.61 | -2.25 | -2.8 | 14.7 | -0.227 | -1.61 | -41.4
CCOC(=O)C1CCN(/C=C2/C(=O)NC(=O)N(c3ccc(OCC)cc3)C2=O)CC1 | -3.31* | -0.0676 | 0.393 | -2.3 | 8.7 | -0.125 | -7.03 | -22.6
CCCCOP(=O)(OCCCC)/C(C#N)=C(/C)O | . | -0.41 | . | . | . | . | . | .
COc1ccc2c(c1)c(C(=O)CN1CCN(C)CC1)c(C)n2Cc1ccccc1 | 2.6* | 1.77 | -0.422 | -1.3 | 3.7 | -0.474 | ? | -71.3
O=C1NC(=O)C2(Cc3ccccc3N3CCCC32)C(=O)N1Cc1ccccc1 (centres undefined) | 0.47 | -1.52 | -0.0474 | 2.9 | 14.8 | 0.312 | . | .
CCN(CC)Cc1c[nH]c2ccccc12 | -1.48 | -0.175 | -8.36* | -3.5 | 11.0 | -0.447 | . | .
CCOP(=O)(C(NC(=O)c1ccccc1Cl)=C(Cl)Cl)c1ccccc1 (centres undefined) | . | 0.702 | . | . | . | . | . | .
O=C(Cn1ncc2c3ccccc3n(Cc3cccc(Cl)c3)c2c1=O)N1CCC2(CC1)OCCO2 | 2.44 | 5.98* | 1.39 | 5.0 | 8.0 | 1.45 | . | .
Nc1c(C(=O)OC2CCCCC2)c2nc3ccccc3nc2n1CC1CCCO1 (centres undefined) | 4.11* | 3.39* | -1.52 | -3.7 | 8.6 | 0.199 | -8.48 | -46.1
CCOc1ccccc1-n1c(O)c(C=Nc2ccc(N(CC)CC)cc2)c(=O)[nH]c1=O | 8.67 | -0.495 | -1.34 | . | . | -1.8 | . | .
O=C1CN=C(c2cccs2)c2c(sc3c2CCCC3)N1 | 0.06 | -0.985 | -1.16 | 85.5* | 4.1 | -0.452 | . | .
Cn1cc(C(=O)N2CCC3(CC2)OCCO3)c2c3ccccc3n(C)c2c1=O | -0.0893 | 0.593 | 0.856 | -3.5 | -5.8 | 0.00142 | . | .
CC1(C)CC2(CCO1)NCCN1C(=O)CSC12 (centres undefined) | -0.29 | -0.0312 | 1.13 | 5.8 | 18.3 | -0.0421 | . | .
COc1ccccc1-n1c(O)c(C=NCc2ccc3c(c2)OCO3)c(=O)[nH]c1=O | 0.12 | -0.191 | 0.917 | 0.4 | 7.8 | 0.332 | . | .
Cc1nc2cc(C(F)(F)F)ccc2n1C1CCN(Cc2nnnn2CCc2ccccc2)CC1 | . | 3.51* | . | . | . | . | . | .
Cn1c2ccccc2c2c(C(=O)N3CCC4(CC3)OCCO4)cn(C3CCCCC3)c(=O)c21 | 4.35* | 0.56 | -0.533 | . | 15.4 | -0.67 | -13.7 | -54
COc1ccc(CC2C(=O)N(C)C(=O)N(C)C2=O)c(OC)c1 | 6.47* | -0.368 | 0.515 | 0.6 | 13.3 | -3.59* | -3.88 | -23.8
SMILES | M1 agonist | DAT uptake mod | D1 mod | Jurkat viability | HEK293 NFkB inh | M1 antag | M1 ag confirm | M4 ag counter
CCCNS(=O)(=O)c1ccc(OCC(=O)N2CCN(Cc3ccc4c(c3)OCO4)CC2)cc1 | -1.22 | 0.9 | . | 31.2* | 25.3 | -0.36 | . | .
O=C(c1cccs1)C1CN2CCC1CC2 (centres undefined) | 8.41* | 0.986 | -0.12 | -3.2 | 12.4 | -5.54* | 32 | 14.9
COc1nc(C)nc(NC(=O)NS(=O)(=O)c2ccccc2Cl)n1 | . | -0.000854 | . | . | . | . | . | .
COc1ccc(N=C2SCCCN2C)cc1 | . | -0.0971 | . | . | . | . | . | .
CC(=O)OC1(c2ccc(C)cc2)CN2CCC1c1ccccc12 (centres undefined) | -0.673 | 0.988 | -0.384 | . | . | 0.523 | . | .
N[C@@H](Cc1c[nH]c2ccccc12)c1nnc(SCc2ccccc2)o1 | 0.14 | 3.16 | 0.407 | -4.7 | 14.4 | -0.155 | . | .
CCc1nnc(NC(=O)CCc2nc(C3=CCN(C)CC3)no2)s1 | . | -0.32 | -0.863 | 1.2 | 7.9 | . | . | .
N[C@@H](Cc1c[nH]c2ccccc12)c1nnc(SCc2ccc(Cl)cc2)o1 | 0.0937 | -8.48* | -1.04 | 4.4 | 8.2 | -0.0338 | . | .
CC1N(O)C2CCCCCC2N1O (centres undefined) | 0.985 | -0.66 | 0.726 | -3.4 | 8.2 | 0.0199 | . | .
CC(=O)N1CN2CN(C(C)=O)CC(C(=O)c3ccccc3)(C2)C1 | -0.46 | 0.581 | -0.000319 | 1.6 | 12.1 | 0.849 | . | .
CCCC1(CCC)C(=O)NC(=Nc2ccccc2)NC1=O | . | -0.717 | . | . | . | . | . | .
CCCC1(CCC)C(=O)NC(=NCc2ccccc2)NC1=O | 0.684 | -7.43* | -0.316 | 7.3 | 19.7 | 0.0299 | . | .
Cc1cc2c(s1)NC(=O)CN=C2c1cccs1 | -0.274 | -0.00107 | . | . | 7.3 | -0.265 | . | .
COC1CC(OC2CCC3(C)C(CCC4C3CCC3(C)C(C5=CC(=O)OC5)C(OC(C)=O)CC43O)C2)OC(C)C1OC1OC(COC2OC(CO)C(O)C(O)C2O)C(O)C(O)C1O (centres undefined) | . | -8.92* | . | . | . | . | . | .
CC(C)Cn1cc(C(=O)N2CCC3(CC2)OCCO3)c2c3ccccc3n(C)c2c1=O | 3.03* | 1.23 | -1.19 | -2.0 | -0.6 | -1.57 | -2 | -18.7
N=c1c2c(n(Cc3ccc(Cl)cc3Cl)c3c1CCC3)CCCC2 | -0.357 | -0.151 | -2.54 | 37.0* | -1.5 | -1.48 | . | .
